Assay results published in ChEMBL document CHEMBL3612020.
pIC50: −log10 of the molar value.

Key:
D-amino-acid oxidase [1] = target: T1, D-amino-acid oxidase (Homo sapiens, UniProt P14920); experiment: Inhibition of recombinant human DAAO expressed in HEK cells using D-serine as substrate assessed as formation of alpha-keto acid, ammonia, […] after 20 mins by horseradish peroxidase/o-phenylenediamine-based assay; set-up: species or system HEK293
How it was run: (§1)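 Human DAAO from HEK cells: lysate in 50 mM Tris pH 8.5 with 100 µM FAD, sonicated, then ion-exchange purified with a 0–0.5 M NaCl gradient. […] Enzyme set to give 2.0 mOD/min uninhibited. Rate read as absorbance change at 411 nm. Mean ± SD of ≥4 experiments in most cases.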

[2] = Metabolic stability in mouse liver microsomes assessed as compound remaining at 5 uM after 60 mins by LC/MS/MS analysis in presence of NADPH; format: ADME; details: 1 h
How it was run: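 Mouse liver microsomes (0.5 mg/mL) with 5 µM test compound in 100 mM potassium phosphate pH 7.4 plus NADPH regenerating system (1.3 mM NADPH). Reaction started with microsomes, run in duplicate for 60 min, quenched with cold acetonitrile containing internal standard. Parent quantified by LC/MS/MS; cofactor-free controls included.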

[3] = Metabolic stability in mouse liver microsomes assessed as compound remaining at 5 uM after 60 mins by LC/MS/MS analysis in presence of UDPGA; format: ADME; details: 1 h
How it was run: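 Glucuronidation in mouse liver microsomes (0.5 mg/mL): 50 mM Tris-HCl pH 7.5, 8 mM MgCl2, 25 µg/mL alamethicin, pre-incubated at 37 °C. Started with 2 mM UDPGA (final), in duplicate, for 60 min. Quenched with cold acetonitrile plus internal standard; LC/MS/MS read-out, with cofactor-free controls.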

D-amino-acid oxidase [4] = target: T1, D-amino-acid oxidase; experiment: Inhibition of DAAO (unknown origin); how it was run: as §1

T1 sequence (P14920 whole entry): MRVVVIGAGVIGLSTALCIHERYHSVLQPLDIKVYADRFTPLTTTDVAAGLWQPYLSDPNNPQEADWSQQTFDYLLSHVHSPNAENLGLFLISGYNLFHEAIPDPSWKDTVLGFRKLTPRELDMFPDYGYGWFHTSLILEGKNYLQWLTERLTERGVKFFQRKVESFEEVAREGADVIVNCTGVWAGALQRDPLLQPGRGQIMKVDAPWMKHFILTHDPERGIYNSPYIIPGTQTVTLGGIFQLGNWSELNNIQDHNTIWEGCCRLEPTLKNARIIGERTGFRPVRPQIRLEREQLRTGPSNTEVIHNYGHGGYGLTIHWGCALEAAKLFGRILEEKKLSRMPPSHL

SMILES	pIC50 (D-amino-acid oxidase [1])	other results
O=c1[nH]c(=O)n(CCc2ccccc2)nc1O	7.15	Stability [2]: >= 99%; Stability [3]: >= 99%
CO/N=C(\C(=O)N[C@@H]1C(=O)N2C(C(=O)O)=C(CSc3nc(=O)c(=O)[nH]n3C)CS[C@H]12)c1csc(N)n1 [CEFTRIAXONE]	–	pIC50 (D-amino-acid oxidase [4]): 5.00
O=c1[nH]c(=S)n(CCc2ccccc2)nc1O	–	Stability [2]: 87%; Stability [3]: >= 99%
O=c1[nH]c(=O)n(CCc2cccc(C(F)(F)F)c2)nc1O	7.00	–
O=c1[nH]c(=O)n(CCCc2ccccc2)nc1O	5.77	–
O=c1[nH]c(=O)n(CCn2cccn2)nc1O	6.48	–
O=c1[nH]c(=O)n(CCc2ccc(F)cc2)nc1O	7.30	–
O=c1[nH]c(=O)n(CCc2cccc(O)c2)nc1O	6.80	–
O=c1[nH]c(=O)n(-c2ccccc2)nc1O	< 4.00	–
O=c1[nH]c(=O)n(CCc2ccc(O)cc2)nc1O	6.96	–
O=c1[nH]c(=O)n(CCc2ccccn2)nc1O	6.12	–

Continued, in another order:

pIC50 (D-amino-acid oxidase [1])	SMILES	other results
6.36	O=c1[nH]c(=O)n(CCn2cnc3ccccc32)nc1O	–
6.92	COc1ccc(CCn2nc(O)c(=O)[nH]c2=O)cc1	–
6.62	O=c1[nH]c(=O)n(CCc2cccc(Oc3ccccc3)c2)nc1O	–
6.66	O=c1[nH]c(=O)n(Cc2ccc3ccccc3c2)nc1O	–
6.57	COc1ccccc1CCn1nc(O)c(=O)[nH]c1=O	–
7.10	O=c1[nH]c(=O)n(CCc2ccccc2)cc1O	Stability [3]: <= 1%
6.51	O=c1[nH]c(=O)n(CCn2ccc3cccnc32)nc1O	–
